Experimental data as given in ChEMBL document CHEMBL1687936, “Radiosynthesis and biological evaluation of L- and D-S-(3-[18F]fluoropropyl)homocysteine for tumor imaging using positron emission tomography” (J Med Chem, 2011).

Columns and labels:
Blood [1] = test: Biodistribution in blood of BALB/c nude mouse xenografted with human A375 cells at 0.8 to 1 MBq, iv after 30 mins by gamma-counter; assay type: ADME, organism-based, A-375; settings: in vivo, 0.5 h
How it was run: (§1)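 Female Balb/c nude mice with s.c. A375 flank tumors, studied 26 days after tumor induction. Tracer 0.8-1 MBq in 100 μL saline given i.v. Groups of n = 5 killed at 15, 30, 60 and 120 min. Organs weighed and counted in a γ-counter against dilutions of the injected dose. Values are % ID/g wet tissue, mean ± SD.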

Brain [2] = test: Drug level in brain cortex extract of BALB/c nude mouse xenografted with human A375 cells assessed as radioactivity in protein fraction after 0.25 to 2 hrs; assay type: ADME, tissue-based, A-375; settings: in vivo
How it was run: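 Female Balb/c nude mice bore subcutaneous A375 flank tumors and received 18-20 MBq tracer iv. Plasma or tissue was sonicated in 10% TCA with unlabeled FPHCys and KF, then centrifuged at 6000g; the pellet was re-extracted twice. Protein-bound fraction is pellet versus supernatant radioactivity, sampled at 0.25, 1 and 2 h.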

Muscle tissue = test: Biodistribution in muscle of BALB/c nude mouse xenografted with human A375 cells at 0.8 to 1 MBq, iv after 30 mins by gamma-counter; assay type: ADME, organism-based, A-375; settings: in vivo, 0.5 h; how it was run: as §1
Kidney [3] = test: Biodistribution in kidney of BALB/c nude mouse xenografted with human A375 cells after 60 mins by PET/CT imaging; assay type: ADME, organism-based, A-375; settings: in vivo, 1 h
How it was run: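 Female Balb/c nude mice with A375 tumors (1×10^6 cells in Ca/Mg-free PBS injected s.c. in left flank at 6 weeks old). Mice under isoflurane in oxygen. 10 min CT scan, then 18-20 MBq tracer in 100 μL saline given i.v. with a 2 h PET acquisition. Coronal images at 60 min postinjection; n = 3.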

Pancreas [4] = test: Biodistribution in pancreas of BALB/c nude mouse xenografted with human A375 cells at 0.8 to 1 MBq, iv after 30 mins by gamma-counter; assay type: ADME, organism-based, A-375; settings: in vivo, 0.5 h; how it was run: as §1
[5] = Biodistribution in tumor of BALB/c nude mouse xenografted with human A375 cells at 0.8 to 1 MBq, iv after 30 mins by gamma-counter; assay type: ADME, organism-based, Neoplasm, A-375; settings: in vivo, 0.5 h; how it was run: as §1
Bone = test: Biodistribution in bone of BALB/c nude mouse xenografted with human A375 cells at 0.8 to 1 MBq, iv after 120 mins by gamma-counter; assay type: ADME, organism-based, Bone element, A-375; settings: in vivo, 2 h; how it was run: as §1
HT-29 [6] = test: Drug uptake in human HT-29 cells in presence of amino acid transport system L inhibitor BCH; assay type: ADME, cell-based
How it was run: (§2)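 Cells were prepared as for the uptake assay and preincubated at 37 °C with inhibitor at 12.5 mmol/L in PBS; controls received PBS. 0.37 MBq [18F]tracer was added and incubated 30 min at 37 °C. Cells were washed cold, lysed and γ-counted. Uptake is given as % of the control group, n = 3.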

HT-29 [7] = test: Cellular uptake in human HT-29 cells assessed as accumulation per 10^5 cells after 4 hours by gamma-counter; assay type: ADME, cell-based; settings: ht-29, 4 h
How it was run: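 Cells seeded at 2.5 × 10^5 per well in RPMI-1640 with 10% FBS and 2 mM L-glutamine, attached overnight, then washed with warm PBS. Incubated at 37 °C with 0.37 MBq [18F]tracer in PBS for 2–240 min. Cells washed with ice-cold PBS, lysed in 0.2 N NaOH and counted by γ-counter. Read as % applied dose per 10^5 cells, decay-corrected, n = 3.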

Heart [8] = test: Biodistribution in heart of BALB/c nude mouse xenografted with human A375 cells at 0.8 to 1 MBq, iv after 120 mins by gamma-counter; assay type: ADME, organism-based, A-375; settings: in vivo, 2 h; how it was run: as §1
Pancreas [9] = test: Metabolic stability in pancreas of BALB/c nude mouse xenografted with human A375 cells assessed as radioactivity after 0.25 to 1 hrs by HPLC analysis; assay type: ADME, tissue-based, A-375; settings: in vivo
How it was run: (§3)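 A375-tumored Balb/c nude mice received 18-20 MBq tracer iv. Plasma and urine were spiked with unlabeled FPHCys and KF and injected directly; tissues were sonicated in saline with carrier and centrifuged at 6000g. Radio-HPLC on C18 with methanol/phosphate buffer pH 6 gave intact fraction as authentic peak over total activity, at 0.25, 1 and 2 h.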

Lung = test: Biodistribution in lungs of BALB/c nude mouse xenografted with human A375 cells at 0.8 to 1 MBq, iv after 15 mins by gamma-counter; assay type: ADME, organism-based, A-375; settings: in vivo, 0.25 h; how it was run: as §1
Brain [10] = test: Biodistribution in brain of BALB/c nude mouse xenografted with human A375 cells at 0.8 to 1 MBq, iv after 120 mins by gamma-counter; assay type: ADME, organism-based, A-375; settings: in vivo, 2 h; how it was run: as §1
Blood [11] = test: Biodistribution in blood of BALB/c nude mouse xenografted with human A375 cells at 0.8 to 1 MBq, iv after 15 mins by gamma-counter; assay type: ADME, organism-based, A-375; settings: in vivo, 0.25 h; how it was run: as §1
Heart [12] = test: Biodistribution in heart of BALB/c nude mouse xenografted with human A375 cells at 0.8 to 1 MBq, iv after 15 mins by gamma-counter; assay type: ADME, organism-based, A-375; settings: in vivo, 0.25 h; how it was run: as §1
HT-29 [13] = test: Drug uptake in human HT-29 cells in presence of amino acid transport system A inhibitor MeAIB; assay type: ADME, cell-based; how it was run: as §2
Brain [14] = test: Biodistribution in brain of BALB/c nude mouse xenografted with human A375 cells at 0.8 to 1 MBq, iv after 60 mins by gamma-counter; assay type: ADME, organism-based, A-375; settings: in vivo, 1 h; how it was run: as §1
Kidney [15] = test: Biodistribution in kidney of BALB/c nude mouse xenografted with human A375 cells at 0.8 to 1 MBq, iv after 30 mins by gamma-counter; assay type: ADME, organism-based, A-375; settings: in vivo, 0.5 h; how it was run: as §1
Pancreas [16] = test: Biodistribution in pancreas of BALB/c nude mouse xenografted with human A375 cells at 0.8 to 1 MBq, iv after 15 mins by gamma-counter; assay type: ADME, organism-based, A-375; settings: in vivo, 0.25 h; how it was run: as §1
A-375 [17] = test: Cellular uptake in human A375 cells after 15 mins by gamma-counter; assay type: ADME, cell-based; settings: a-375, 0.25 h
How it was run: (§4)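 A375 cells grown in RPMI-1640 with 10% FBS and 2 mM L-glutamine; 2.5×10^5 seeded per well overnight, counts done in triplicate. After a warm PBS wash, cells got 0.37 MBq tracer in 500 μL PBS at 37 °C. Stopped with ice-cold PBS wash, lysed in 0.2 N NaOH, counted in a γ-counter. Decay-corrected % applied dose per 10^5 cells, mean ± SD, n = 3.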

[18] = Biodistribution in tumor of BALB/c nude mouse xenografted with human A375 cells at 0.8 to 1 MBq, iv after 60 mins by gamma-counter; assay type: ADME, organism-based, Neoplasm, A-375; settings: in vivo, 1 h; how it was run: as §1
Pancreas [19] = test: Biodistribution in pancreas of BALB/c nude mouse xenografted with human A375 cells at 0.8 to 1 MBq, iv after 60 mins by gamma-counter; assay type: ADME, organism-based, A-375; settings: in vivo, 1 h; how it was run: as §1
Spleen = test: Biodistribution in spleen of BALB/c nude mouse xenografted with human A375 cells at 0.8 to 1 MBq, iv after 120 mins by gamma-counter; assay type: ADME, organism-based, A-375; settings: in vivo, 2 h; how it was run: as §1
[20] = Biodistribution in tumor of BALB/c nude mouse xenografted with human A375 cells at 0.8 to 1 MBq, iv after 120 mins by gamma-counter; assay type: ADME, organism-based, Neoplasm, A-375; settings: in vivo, 2 h; how it was run: as §1
[21] = Metabolic stability in urine of BALB/c nude mouse xenografted with human A375 cells assessed as radioactivity after 2 hrs by HPLC analysis; assay type: ADME, tissue-based, A-375; settings: in vivo; how it was run: as §3
[22] = Metabolic stability in human A375 cells xenografted in BALB/c nude mouse assessed as radioactivity after 0.25 by HPLC analysis; assay type: ADME, cell-based, A-375; settings: in vivo; how it was run: as §3
A-375 [23] = test: Cellular uptake in human A375 cells after 2 mins by gamma-counter; assay type: ADME, cell-based; settings: a-375, 2 min; how it was run: as §4
[24] = Metabolic stability in human A375 cells xenografted in BALB/c nude mouse assessed as radioactivity after 2 by HPLC analysis; assay type: ADME, cell-based, A-375; settings: in vivo; how it was run: as §3

Structure (SMILES): Cl.N[C@H](CCSCCC[18F])C(=O)O
- Drug uptake (Blood [1]): 2.51 % ID/g
- Drug uptake (Brain [2]): 1%
- Drug uptake (Muscle tissue): 1.97 % ID/g
- Drug uptake (Kidney [3]): Active
- Drug uptake (Pancreas [4]): 19.6 % ID/g
- Drug uptake [5]: 5.87 % ID/g
- Drug uptake (Bone): 1.05 % ID/g
- Drug uptake (HT-29 [6]): Not Active
- Drug uptake (HT-29 [7]): 1.6%
- Drug uptake (Heart [8]): 0.4 % ID/g
- Stability (Pancreas [9]): 85%
- Drug uptake (Lung): 4.11 % ID/g
- Drug uptake (Brain [10]): 0.25 % ID/g
- Drug uptake (Blood [11]): 3.51 % ID/g
- Drug uptake (Heart [12]): 3.92 % ID/g
- Drug uptake (HT-29 [13]): Active
- Drug uptake (Brain [14]): 0.75 % ID/g
- Drug uptake (Kidney [15]): 6.49 % ID/g
- Drug uptake (Pancreas [16]): 37.1 % ID/g
- Drug uptake (A-375 [17]): Active
- Drug uptake [18]: 3.91 % ID/g
- Drug uptake (Pancreas [19]): 4.79 % ID/g
- Drug uptake (Spleen): 0.31 % ID/g
- Drug uptake [20]: 1.68 % ID/g

Structure (SMILES): Cl.N[C@@H](CCSCCC[18F])C(=O)O
- Stability [21]: < 4%
- Drug uptake (Blood [1]): 4.44 % ID/g
- Stability [22]: 90%
- Drug uptake (Brain [2]): 1%
- Drug uptake (Muscle tissue): 4.2 % ID/g
- Drug uptake (Kidney [3]): Active
- Drug uptake (Pancreas [4]): 12.3 % ID/g
- Drug uptake [5]: 8.28 % ID/g
- Drug uptake (Bone): 1.69 % ID/g
- Drug uptake (HT-29 [7]): 2%
- Drug uptake (Heart [8]): 1.37 % ID/g
- Stability (Pancreas [9]): 85%
- Drug uptake (Lung): 5.21 % ID/g
- Drug uptake (Brain [10]): 2.57 % ID/g
- Drug uptake (A-375 [23]): > 50%
- Drug uptake (Blood [11]): 5.17 % ID/g
- Drug uptake (Heart [12]): 5.08 % ID/g
- Drug uptake (HT-29 [13]): Active
- Stability [24]: 78%
- Drug uptake (Brain [14]): 1.3 % ID/g
- Drug uptake (Kidney [15]): 12.6 % ID/g
- Drug uptake (Pancreas [16]): 14.3 % ID/g
- Drug uptake [18]: 5.64 % ID/g
- Drug uptake (Pancreas [19]): 6.97 % ID/g
- Drug uptake (Spleen): 1.39 % ID/g
- Drug uptake [20]: 4.4 % ID/g
